Measurements gathered from unrelated publications.
Lines come from different studies, so protocols differ.
OPRK1: Kappa-type opioid receptor (OPRK1, Cavia porcellus, UniProt P41144)
GLP2R: Glucagon-like peptide 2 receptor (GLP2R, Homo sapiens, UniProt O95838)
ADRA1A: Alpha-1A adrenergic receptor (ADRA1A, Homo sapiens, UniProt P35348)

| SMILES | target | effect on | action | method | setting | measurement | value |
| --- | --- | --- | --- | --- | --- | --- | --- |
| Cc1cc(O)cc(C)c1C[C@H](C)C(=O)N[C@@H]1C/C=C\CC[C@@H](C(N)=O)NC(=O)[C@H](Cc2ccccc2)NC(=O)[C@H](Cc2ccccc2)NC1=O | OPRK1 | ligand displacement |  | radioligand | cell membranes | Ki | 185 nM |
| CCc1cccc(C)c1C[C@H](NC(=O)[C@@H](CCCNC(=N)N)NC(=O)[C@@H](N)Cc1c(C)cc(O)cc1C)C(=O)N[C@@H](CCCCN)C(N)=O | OPRK1 | ligand displacement |  | radioligand | cell membranes | Ki | 0.961 nM |
| N=C(N)NCCC[C@H]1NC(=O)[C@H](Cc2ccc(O)cc2)NC(=O)[C@H](CCCCN)NC(=O)[C@H](Cc2ccccc2)NC1=O | OPRK1 | ligand displacement |  | radioligand | cell membranes | Ki | 67.4 nM |
| Cc1cc(O)cc(C)c1C[C@H](N)C(=O)N[C@H](C)C(=O)N[C@@H](Cc1ccccc1)C(=O)N[C@@H](CCCN)C(N)=O | OPRK1 | ligand displacement |  | radioligand | cell membranes | Ki | 32 nM |
| CC[C@H](C)[C@H](NC(=O)[C@H](CC(=O)O)NC(=O)[C@H](CC(N)=O)NC(=O)[C@@H](NC(=O)[C@H](Cc1ccccc1)NC(=O)[C@H](CO)NC(=O)CNC(=O)[C@H](CC(=O)O)NC(=O)[C@H](C)NC(=O)[C@@H](N)Cc1c[nH]cn1)[C@@H](C)O)C(=O)N[C@@H](CC(N)=O)C(=O)N[C@@H](CCCCN)C(=O)N[C@H](C(=O)N[C@@H](CC(C)C)C(=O)N[C@@H](CC(=O)O)C(=O)N[C@H](C(=O)N[C@H](C(=O)N[C@@H](C)C(=O)N[C@@H](C)C(=O)N[C@@H](CCC(N)=O)C(=O)N[C@@H](CCC(=O)O)C(=O)N[C@@H](Cc1ccccc1)C(=O)N[C@@H](CC(C)C)C(=O)N[C@@H](CC(=O)O)C(=O)N[C@@H](Cc1c[nH]c2ccccc12)C(=O)N[C@H](C(=O)N[C@H](C(=O)N[C@@H](CC(N)=O)C(=O)N[C@H](C(=O)N[C@@H](CCC(N)=O)C(=O)N[C@H](C(=O)N[C@H](C(=O)N[C@@H](CCC(=O)O)C(=O)O)[C@@H](C)O)C(C)C)[C@@H](C)O)[C@@H](C)CC)C(C)C)[C@@H](C)CC)[C@@H](C)CC)C(C)C | GLP2R | reporter gene | agonist | luciferase |  | EC50 | > 1000 nM |
| Cc1cc(O)cc(C)c1C[C@H](N)C(=O)N[C@H](CCCNC(=N)N)C(=O)N[C@@H](Cc1c(C)cccc1C(C)C)C(=O)N[C@@H](CCCCN)C(N)=O | OPRK1 | ligand displacement |  | radioligand | cell membranes | Ki | 0.236 nM |
| CCCC[C@@H](NC(=O)[C@@H](N)Cc1c(C)cc(O)cc1C)C(=O)NCC(=O)N[C@@H](Cc1ccc(F)cc1)C(=O)N(C)CCC[C@@]1(c2ccc(F)cc2)OCc2cc(C#N)ccc21 | ADRA1A | ligand displacement |  | radioligand |  | Ki | > 10000 nM |
| CSCC[C@H](NC(=O)[C@H](Cc1c[nH]c2ccccc12)NC(=O)[C@@H](N)CO)C(=O)N[C@H](C(=O)N[C@H](C(=O)N1CCC[C@H]1C(=O)N[C@@H](Cc1c[nH]c2ccccc12)C(=O)NCC(=O)N[C@@H](Cc1ccccc1)C(=O)N[C@@H](Cc1c[nH]cn1)C(=O)N[C@@H](CC(C)C)C(=O)N1CCC[C@H]1C(=O)O)[C@@H](C)O)[C@@H](C)O | Chaperonin GroEL (groEL, Escherichia coli, UniProt P0A6F5) | binding |  | ITC |  | Kd | 1400 nM |
| Cc1cc(O)cc(C)c1C[C@H](N)C(=O)N[C@H](C)C(=O)NCC(=O)N[C@@H](Cc1ccc(Cl)cc1)C(=O)N(C)CCC[C@@]1(c2ccc(F)cc2)OCc2cc(C#N)ccc21 | ADRA1A | ligand displacement |  | radioligand |  | Ki | 4600 nM |
| CC[C@H](C)[C@H](NC(=O)[C@H](CC(C)C)NC(=O)[C@H](Cc1c[nH]c2ccccc12)NC(=O)[C@H](CCCCN)NC(=O)[C@H](CC(C)C)NC(=O)[C@H](Cc1ccccc1)NC(=O)[C@H](CCC(=O)O)NC(=O)[C@H](CCC(N)=O)NC(=O)[C@@H](NC(=O)[C@H](C)NC(=O)[C@H](CC(C)C)NC(=O)[C@H](CC(=O)O)NC(=O)[C@H](CC(=O)O)NC(=O)[C@H](CC(C)C)NC(=O)[C@H](CC(C)C)NC(=O)[C@H](CCCCN)NC(=O)[C@H](CC(N)=O)NC(=O)[C@H](Cc1ccc(O)cc1)NC(=O)[C@H](CC(=O)O)NC(=O)[C@H](CO)NC(=O)[C@@H](NC(=O)[C@H](Cc1ccccc1)NC(=O)[C@@H](NC(=O)CNC(=O)[C@H](CC(=O)O)NC(=O)[C@H](C)NC(=O)[C@@H](N)Cc1c[nH]cn1)[C@@H](C)O)[C@@H](C)O)[C@@H](C)O)C(=O)N[C@@H](CC(N)=O)C(=O)N[C@@H](CCC(N)=O)C(=O)N[C@@H](CCCCN)C(=O)N[C@H](C(=O)N[C@H](C(=O)N[C@@H](CCC(N)=O)C(=O)O)[C@@H](C)O)C(C)C | GLP2R | reporter gene | agonist | luciferase |  | EC50 | 1.41 nM |
| CC[C@H](C)[C@H](NC(=O)[C@H](CCCNC(=N)N)NC(=O)[C@H](CC(C)C)NC(=O)[C@@H](N)Cc1ccccc1)C(=O)N[C@@H](CCCNC(=N)N)C(=O)N1CCC[C@H]1C(=O)N[C@@H](CCCCN)C(=O)O | ADRA1A | cell-free assay |  | radioligand |  | Ki | > 10000 nM |
| Cc1cc(O)cc(C)c1C[C@H](C)C(=O)N[C@@H]1CCCCC[C@@H](C(N)=O)NC(=O)[C@H](Cc2ccccc2)NC(=O)[C@H](Cc2ccccc2)NC1=O | OPRK1 | ligand displacement |  | radioligand | cell membranes | Ki | 302 nM |
| Cc1nccc2c1[nH]c1ccccc12 | Amine oxidase [flavin-containing] A (MAOA, Homo sapiens, UniProt P21397) | enzyme activity | inhibitor |  |  | Ki | 580 nM |
